In publication PMC4956517 (Experimental hematology, 2016):
“Also recorded” adds a separate entry of the source.

Key:
[1] = cited from earlier work
[2] = biological target: T1, hEPOR-Fc construct (EPOR extracellular domain-IgFc) (Homo sapiens, UniProt P19235); assay: Surface plasmon resonance; type: binding; settings: Biacore
T1 sequence (P19235 25-250 limits assumed): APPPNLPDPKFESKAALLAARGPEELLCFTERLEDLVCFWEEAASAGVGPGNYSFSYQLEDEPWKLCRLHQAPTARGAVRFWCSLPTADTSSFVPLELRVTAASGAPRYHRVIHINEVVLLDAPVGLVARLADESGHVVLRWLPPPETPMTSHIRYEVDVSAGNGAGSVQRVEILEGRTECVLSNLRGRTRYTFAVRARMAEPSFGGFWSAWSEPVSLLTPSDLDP

[3] = test system: EPOR (UT7epo cells); assay: Western blotting of EPOR forms in UT7epo cells; type: cell-based, human; settings: versus rHu-EPO
How it was run: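 UT7epo cells were cultured in test compound or rHu-EPO at varied, biologically matched doses. For extended time-courses, medium plus ligand was replaced daily. Western blots over the time-course were probed with rabbit monoclonal anti-hEPOR IC-c1.1, with anti-GAPDH as loading control.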

[4] = test system: endogenous cell surface EPOR (UT7epo cells); assay: Flow cytometry of endogenous cell surface EPOR in UT7epo cells; type: cell-based, human; settings: versus rHu-EPO at matched doses (1.5U/mL vs 2.1 nM, 2.0 U/mL vs 2.8nM); days 4 and 8; antibody EC-c38.5; median and mean fluorescence intensities, clear statistical significance; n=3
[5] = test system: EPOR transcript; assay: Quantitative RT-PCR of EPOR transcript levels; type: cell-based, human; settings: peginesatide vs rHu-EPO; data not shown

| Substance | TPO-reactive antibody formation ([1]; clinical trials, ref Basser 2002) | allergenic side-effects ([1]; first-time recipients, ref Bennett, et al 2014) | anaphylactic reactions ([1]; ref Bennett, et al 2014) | stability of binding to the EPOR ([2]; ECD-EPOR-Fc immobilized at 675 RU and 225 RU) | EPOR residence time, ratio to that of rHu-EPO ([2]; estimated, greater than that of rHu-EPO, immobilized ECD-EPOR-Fc) [fold] | processing of the EPOR to lower molecular weight forms ([3]; peginesatide as the EPOR ligand) | levels of full-length EPOR-68K receptor forms ([3]; time-course, antibody IC-c1.1) | levels of lower molecular weight EPOR-36K form ([3]; time-course, antibody IC-c1.1) | cell surface EPOR levels [4] | EPOR transcript levels [5] |
| --- | --- | --- | --- | --- | --- | --- | --- | --- | --- | --- |
| rHu-TPO: Thrombopoietin (TPO); effective in stimulating megakaryocyte and platelet production | induce TPO- reactive antibody formation | – | – | – | – | – | – | – | – | – |
| peginesatide | – | can also somehow stimulate allergenic reactivity; also recorded: allergenic side-effects in certain first-time recipients | rare fatal anaphylaxis; also recorded: severe anaphylactic reactions infrequently experienced | uniquely highly stable binding to the EPOR | 17.1 | observed trends towards apparent lessened processing of the EPOR to lower molecular weight forms | elevated levels of full-length EPOR-68K receptor forms | no such increases were observed | notably elevated cell surface EPOR levels | no differential effects |
